# Assay outcomes from PubChem.
# Sampled rows, rich in hits. Any-hit rate of the full collection: about 0.48%.
# proCasp7 act – counter-screen: procaspase-7 (human) activation. P55210. recombinant procaspase-7, Ac-DEVD-pNA absorbance 405 nm; D23A/D198A/D206A triple mutant, cannot self-cleave; scale: DMSO 0, 5 µM enzyme 100. activation, % at 8.5 µM. 0.093% of 330,000 active. AID 463210;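 active = percent activation above the screen-wide mean plus 3 SD, cut at about 25% in these data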
#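 Detection: p-Nitroaniline absorbance at 405 nm, read at 0 and 120 min; system: Uncleavable procaspase-7 mutant enzyme; evaluation: % activation from two-timepoint absorbance difference, scaled to controls; times: 1 h enzyme–compound preincubation and 2 h substrate reaction, both 25 °C; buffer or medium: Zinc-free HEPES pH 7.4 with 300 mM NaCl, 0.01% Triton X-100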
# Bfl-1 A1 inh – inhibitors of the anti-apoptotic protein A1, read as caspase activation; MEF A1-2A-BIM cells, Caspase-Glo 3/7 luminescence, 3 h; percent of clofoctol response, vehicle zero; caspase activation, % (test concentration not listed); 0.066% of 330,000 active; AID 2462;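 active = over half of replicate activation scores above 10%, or exactly half above 10 with the replicate mean above 10; inconclusive = replicate mean below 10 yet half the replicates above 10; inactive = over half of replicates below 10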
# proCasp3 act – activates human procaspase-3; P42574; recombinant procaspase-3 D3A, Ac-DEVD-pNA absorbance 405 nm; activation, % at 8.5 µM; 0.11% of 330,000 active;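 active = activation above the mean of all tested compounds plus 3 SD, cut at about 21% in these data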;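 note: 0% = DMSO alone and 100% = DMSO wells spiked with extra 5 µM PC-3 D3A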
#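 Assay system – Procaspase-3 D3A mutant · Benchmarks – DMSO low control, extra-enzyme high control · Technique – 405 nm absorbance of p-nitroaniline, reads at 0 and 120 min · Doses – 8.5 µM nominal · Measure – % activation between DMSO and enzyme-spiked controls · Also added – Ac-DEVD-pNA chromogenic peptide substrate · Schedule – 1 h compound preincubation, 2 h substrate hydrolysis at 25 °C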
# PolyA inhibitor – inhibitors of polyadenylation in S. cerevisiae; S. cerevisiae SKY197-pL101 polyadenylation reporter, beta-gal luminescence; efflux-impaired pdr1/pdr3 knockout yeast; score 100 = 6 SD above DMSO; 0.02% of 300,000 active; activity score, % at 12 µM;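 active = lowest replicate activity score at least 50, where 100 means six control SD above control mean; inconclusive = lowest score under 50 but half or more replicates reach 50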;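 note: yeast exposed to compound for 9 h at 30 °C; higher score means more reporter readthrough which indicates perturbed polyadenylation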
# Rce1 inh – inhibitors of yeast Ras-converting enzyme | 0.27% of 290,000 active | Q03530 | calls only | yeast membranes, quenched prenylated peptide cleavage fluorescence;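 active = fall in fluorescence gain of 50% or more versus controls, with final raw signal at or below 3038400; inconclusive = same 50% fall but final raw signal above 3038400; inactive = fall in fluorescence gain under 50%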;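 note: plate controls were neutral control wells for no effect and wells lacking membranes for full effect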
# Target sequence (Q03530 whole entry, looked up): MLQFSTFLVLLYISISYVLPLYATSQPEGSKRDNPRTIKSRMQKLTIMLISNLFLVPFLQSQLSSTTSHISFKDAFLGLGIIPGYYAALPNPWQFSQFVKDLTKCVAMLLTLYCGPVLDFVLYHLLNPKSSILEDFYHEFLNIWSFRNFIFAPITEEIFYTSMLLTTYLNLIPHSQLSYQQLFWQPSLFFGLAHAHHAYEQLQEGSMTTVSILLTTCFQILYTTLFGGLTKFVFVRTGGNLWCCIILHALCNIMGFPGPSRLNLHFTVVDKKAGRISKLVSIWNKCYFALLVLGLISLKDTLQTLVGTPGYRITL
# PC3 dual counter – counter-screen for dual procaspase-3/7 activators: human procaspase-3 activation. shares compounds with proCasp7 act. recombinant PC-3 D3A, Ac-DEVD-pNA absorbance 405 nm; aspartates 9, 28, 175 changed to alanine; 100% = enzyme control. activation, % at 8.5 µM. 290 tested, under 10 active. AID 493114;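 active = mean percent activation across triplicates above a set limit taken from the earlier primary procaspase-3 screen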;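 note: 0% = DMSO wells and 100% = DMSO wells with 5 µM added PC-3 D3A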
# PC7 dual conf – procaspase-7 (human) activation, dual activator confirmation; 290 tested, under 10 active; recombinant procaspase-7, Ac-DEVD-pNA absorbance 405 nm; D23A/D198A/D206A mutant that cannot self-cleave; AID 493115; activation, % at 8.5 µM; shares compounds with proCasp7 act;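 active = mean activation above a set limit carried over from the earlier primary screen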;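 note: 0% = DMSO only and 100% = DMSO with added 5 µM PC-7 enzyme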
# Starred values were filed as active, the others as inactive; i = inactive; ? = inconclusive; · = not tested or not shown; + = active, no number.
SMILES,proCasp7 act,Bfl-1 A1 inh,proCasp3 act,PolyA inhibitor,Rce1 inh,PC3 dual counter,PC7 dual conf
Cc1cc2c(c(=O)n1C)C(Cc1ccccc1)C(C#N)=C(N)O2 (centres undefined),46.8*,1.0,38.2*,-9.0,i,-27.2,-35.1
CCOC(=O)Cc1c(Cl)c2ccccc2[nH]c1=O,-0.1,0.0,-5.4,3.8,i,·,·
NC(=O)c1nsc(C(=O)N(c2ccccc2F)C(C(=O)NCc2ccccc2)c2ccc(O)cc2)c1N (centres undefined),34.0*,-1.0,17.9,15.1,+,-28.4,-36.2
CCOc1ccccc1N(C(=O)c1snc(C(N)=O)c1N)C(C(=O)NCc1ccccc1)c1ccc(O)cc1 (centres undefined),·,·,·,17.2,i,·,·
NS(=O)(=O)c1ccc(N2N=C(c3ccccc3)CC2c2cccc(Cl)c2)cc1 (centres undefined),44.1*,·,38.7*,·,·,-30.7,-32.9
COc1ccc(N(C(=O)c2snc(C(N)=O)c2N)C(C(=O)NCc2ccc(F)cc2)c2ccc(C)o2)c(OC)c1 (centres undefined),25.9*,-0.6,4.9,-19.1,i,2.1,2.2
OCCC1CN(Cc2ccc3cccc(F)c3n2)CCN1Cc1ccccc1 (centres undefined),4.3,-0.3,-2.8,8.5,i,·,·
O=C(CC(CC(=O)c1ccccc1)c1ccccc1)c1ccccc1,8.9,0.3,3.2,-13.4,i,·,·
CC(C)OC(=O)CC(=O)CSc1nc2c(cc1C#N)CCCC2,10.2,-1.5,3.9,-11.1,i,·,·
COc1ccc(S(=O)(=O)N2CCOCC2)cc1NC(=O)COC(=O)C1COc2ccccc2O1 (centres undefined),1.3,-0.3,-4.8,2.2,i,·,·
Cc1cc(C)c2c(CN3CCN(Cc4ccc5c(c4)OCO5)CC3)cc(=O)oc2c1C,10.7,2.1,9.8,6.6,i,·,·
O=C(c1cccs1)c1ccc(-c2cccs2)s1,37.0*,-7.7,27.2*,-13.0,i,-30.1,-34.7
CCn1nnnc1-c1ccc(OC)c(S(=O)(=O)NCCc2ccccc2)c1,4.8,0.0,-3.0,14.8,i,·,·
CCOC(=O)c1sc(-c2ccc(F)cc2)cc1N,-11.0,0.5,6.8,-26.5,i,·,·
C=CCNC(=S)N/N=C/c1ccc(N(CC)Cc2ccccc2)cc1,37.1*,?,24.0*,-20.1,i,-19.1,-13.9
O=c1[nH]c(N/N=C/c2ccccc2)nc2ccccc12,37.7*,-7.6,31.6*,6.2,i,-27.5,-28.0
COc1ccc(C2CC(c3cccc(C(F)(F)F)c3)=NN2c2ccc(S(N)(=O)=O)cc2)cc1 (centres undefined),52.9*,·,43.9*,·,·,-30.4,-35.2
COc1ccc(C(=O)c2sc3nc(-c4ccccc4)ccc3c2N)cc1,-41.2,-0.9,-28.3,·,i,·,·
COc1ccc(-c2c(C#N)c(N)nc3c2CCc2ccccc2-3)cc1OC,65.2*,0.2,34.2*,-2.5,i,-29.1,-35.4
COc1ccc(C2CC(c3ccccc3)=NN2c2ccc(C(N)=O)cc2)cc1 (centres undefined),38.4*,0.1,30.4*,9.0,?,-28.9,-36.1
CCN(CC)c1ccc(/C=N/NC(=S)NCc2ccc(OC)cc2)cc1,37.4*,-0.9,44.1*,-5.8,+,-30.4,-29.8
